Shown are actives, neighbours in structure and some others; about 12% of the full set was active somewhere.
RAM network inh = yeast RAM network inhibition. S. cerevisiae dse1pr::URA3 reporter, 5-FOA growth OD615, 2 d; analog-sensitive cbk1-as2 kinase mutant strain. inhibition, % at 50 µM. 190,000 compounds, 1.8% hits;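 active means inhibition above a set limit, 3 SD over mean compound inhibition, cut at about 8.4% in these data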;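 further: 0% = DMSO-only wells with no growth and 100% = 10 µM 1-NA-PP1 full growth; inhibition rescues growth on 5-FOA so higher OD means more RAM inhibition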
L major viab = reduces viability of Leishmania major promastigotes; inhibition, % at 10 µM; AID 1063; 200,000 compounds, 9% hits; resazurin fluorescence viability; in the data active means inhibition above about 50%;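 further: promastigotes grown with compound for 44 hours at 28 °C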
ABCG2 block = blocks JC-1 efflux by human ABCG2 transporter; Q9UNQ0; IgMXP3 cells, flow cytometry; inhibition, % at 6.6 µM; 190,000 compounds, 0.1% hits; AID 1325;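 active means inhibition above 80%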;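 further: 0% = DMSO and 100% = nicardipine control wells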
Target sequence (Q9UNQ0 whole entry, looked up): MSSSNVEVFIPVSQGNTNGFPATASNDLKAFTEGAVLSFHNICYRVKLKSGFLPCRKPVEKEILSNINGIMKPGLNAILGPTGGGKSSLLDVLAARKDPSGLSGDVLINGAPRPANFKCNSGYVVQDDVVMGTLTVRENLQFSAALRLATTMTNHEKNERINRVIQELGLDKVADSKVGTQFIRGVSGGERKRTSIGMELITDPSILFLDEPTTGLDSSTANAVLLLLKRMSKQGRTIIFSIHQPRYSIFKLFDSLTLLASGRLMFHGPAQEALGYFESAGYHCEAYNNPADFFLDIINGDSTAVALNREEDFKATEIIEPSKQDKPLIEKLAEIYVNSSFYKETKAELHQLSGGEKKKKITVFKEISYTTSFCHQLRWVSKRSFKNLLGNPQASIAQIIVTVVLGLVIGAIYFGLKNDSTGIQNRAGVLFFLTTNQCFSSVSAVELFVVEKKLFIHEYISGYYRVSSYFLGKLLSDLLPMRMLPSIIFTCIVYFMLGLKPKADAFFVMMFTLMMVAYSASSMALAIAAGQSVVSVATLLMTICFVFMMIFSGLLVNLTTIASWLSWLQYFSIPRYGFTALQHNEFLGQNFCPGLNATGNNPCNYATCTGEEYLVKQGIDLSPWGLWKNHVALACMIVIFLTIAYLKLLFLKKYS
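Assay system – ABCG2 IgMXP3 and barcoded ABCB1 CCRF-Adr cell mix · Input – 3 million cells/mL in well · Reagent – JC-1 fluorescent substrate · Compound – single test compound dose, 6.6 µM final · Timing – 10 min exposure at 25 °C with rotation, no wash · Detection – flow cytometry of retained JC-1 fluorescence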
ABCB1 block = blocks JC-1 efflux by human ABCB1 transporter; 190,000 compounds, 0.067% hits; inhibition, % at 6.6 µM; P08183; CCRF-Adr cells, flow cytometry; in the data active means inhibition above about 40%;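 further: 0% = vehicle and 100% = reference inhibitor; higher value means more JC-1 retained so stronger ABCB1 efflux block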
WT yeast gro inh = growth inhibition of WT yeast, mitochondrial fusion screen. mitochondrial fusion phenotypic screen, WT strain. inhibition, % at 10 µM. 190,000 compounds, 2.1% hits. AID 1362; in the data active means inhibition above about 58%; tested in S. cerevisiae
Lmaj promast 1uM = L. major promastigote growth inhibition, 1 uM repeat; inhibition, % at 1 µM; AID 1258; 1,100 compounds, 13% hits; shares compounds with L major viab; resazurin fluorescence, 48 h;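 active means inhibition above about 50% in both repeat tests, limit read from the data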
* = called active by the depositor; ? = inconclusive; nt = not tested or not shown.

SMILES | RAM network inh | L major viab | ABCG2 block | ABCB1 block | WT yeast gro inh | Lmaj promast 1uM
Cc1csc(/N=C/c2ccc([N+](=O)[O-])cc2)n1 | 1 | 52* | -3 | -1 | -4 | -3
c1ccc2c(c1)CCOC2CNCCCN1CCCCC1 (stereo not drawn) | -1 | 56* | -1 | -1 | -18 | -5
CCN1CC(CN(C)Cc2cn(-c3cccc(C)c3)nc2-c2cccc(F)c2)CC1=O (stereo not drawn) | 1 | 35 | 7 | 2 | 22 | nt
CCCn1c(SCC(=O)c2cc(OC)ccc2OC)nnc1C(C)C | 2 | -3 | 1 | 0 | -9 | nt
CCCNCC1C(Oc2ccc(Cl)cc2)C(=O)N1c1ccccc1C (stereo not drawn) | 2 | 91* | 18 | 8 | 17 | -12
N=C(N)SCc1cn(-c2ccccc2)nc1-c1ccc(Br)cc1 | -1 | 101* | 2 | 2 | 85* | 79*
Cc1ccc(Oc2ccc(-c3nc(N)nc(N)n3)cc2)cc1C | 7 | 99* | 11 | 0 | 42 | -15
O=C(NCc1ccc2c(c1)OCO2)C1CCN(S(=O)(=O)N2CCCCC2)CC1 | 3 | -2 | 2 | 0 | 8 | nt
O=C(COC(=O)c1ccc(Cl)nc1)Nc1ccccc1OC(F)F | -1 | 0 | 12 | 0 | -17 | nt
CC(=O)NC(Cc1c[nH]c2ccccc12)C(=O)OCC(=O)Nc1ccc2c(c1)OCO2 (stereo not drawn) | 1 | 2 | 1 | 0 | -36 | nt
COc1ccc(-c2nc(C#N)c(NCc3ccccc3Cl)o2)cc1OC | 4 | 19 | 2 | 1 | 10 | nt
O=c1c2ccccc2sn1-c1ccccc1 | 3 | 100* | 0 | 0 | 95 | -5
Cc1ccc(-c2cc(C(F)F)n3ncc(C(=O)N4CCCCC4c4cccnc4)c3n2)cc1 (stereo not drawn) | 3 | 95* | 10 | 14 | 47 | 15
Cc1cccc(OCc2nc(-c3cccnc3)no2)c1 | 1 | -3 | 5 | 1 | -13 | nt
Cc1ccc(N(CC(O)CON=C2c3ccccc3-c3ccccc32)S(C)(=O)=O)cc1 (stereo not drawn) | 8 | 100* | 9 | 3 | 56 | ?
Cn1c(-c2ccc(C=O)s2)nc2c3ccccc3c3ccccc3c21 | 2 | 68* | 0 | 1 | 16 | -17
CC(=O)Nc1ccc(NC2=Nc3ccccc3N3C2=Nc2c(c(C)nn2-c2ccccc2)C3c2ccccc2)cc1 (stereo not drawn) | 9.4* | 56* | 0 | 1 | -1 | 5
CCc1ccc(OCCOCC(O)CNC2CCCC2)cc1 (stereo not drawn) | 2 | 60* | 5 | 1 | 6 | 4
COc1ccc(C(=O)C2=NN(C(C)=O)CC2c2ccco2)cc1 (stereo not drawn) | 0 | 8 | 12 | 1 | 3 | nt
O=S(=O)(c1ccc2ccccc2c1)N(CC1CO1)c1ccccc1 (stereo not drawn) | 3 | 6 | 22 | 2 | 49 | nt
COc1ccc(C(=O)Nc2nnc(CCS(=O)(=O)c3ccc(C)cc3)s2)cc1 | 6 | -7 | 3 | 0 | 0 | nt
NC(=NCCc1ccccc1)NS(=O)(=O)c1ccccc1 | 2 | -3 | 11 | 5 | -4 | nt
O=C(O)c1cc(-c2cccc(Cl)c2)nc2nc(N3CCCCC3)sc12 | 1 | 63* | -6 | -2 | 21 | -10
CN1c2cccc3cccc(c23)N(C)C1(C)C | 4 | 99* | 4 | 1 | -29 | -16
Cc1nnc(Nc2ccccn2)c2ccccc12 | 1 | 70* | 67 | 2 | 23 | 90*
SMILES | RAM network inh | L major viab | ABCG2 block | ABCB1 block | WT yeast gro inh | Lmaj promast 1uM
COc1ccc2c(CC(=O)Nc3ccccc3OC)coc2c1 | 0 | -1 | 2 | 0 | 2 | nt
CC(C)(C)C(=O)[C@@H]1[C@@H]2C(=O)N(Cc3ccccc3)C(=O)[C@@H]2[C@H]2c3ccccc3C=CN12 | 1 | 68* | -1 | 1 | 22 | -8
COc1ccc(C(=O)CCN2CCN(c3ccccc3F)CC2)cc1 | 2 | 79* | 5 | 1 | 2 | 1
CC(C)N1CC(O)=C(c2nc3ccccc3[nH]2)C1=N | 0 | 8 | 6 | 0 | -13 | nt
CN(Cc1ccccc1)C(=O)CC(c1ccccc1)c1cc(Cl)ccc1O (stereo not drawn) | 2 | 81* | 0 | 0 | -11 | 4
CC(CCc1ccccc1)NCc1ccncc1 (stereo not drawn) | 2 | 89* | 5 | 1 | 2 | 17
Clc1ccc2[nH]c3c(c2c1)CCc1cn[nH]c1-3 | 1 | 54* | 1 | 0 | 25 | -9
Cc1cc(C)c2c(CC(=O)N(CCC#N)Cc3cccnc3)coc2c1 | -1 | 81* | 2 | 0 | 11 | 9
CCOC(=O)c1cnc(-n2nc(C)cc2C)nc1Nc1ccc(N(C)C)cc1 | 1 | 91* | 3 | 0 | 14 | 10
Cc1nnsc1S(=O)(=O)Cc1ccccc1C(F)(F)F | 0 | -3 | 11 | 1 | 1 | nt
COCCn1cnnc1SCC(=O)Nc1sccc1C(N)=O | 1 | -4 | 0 | 0 | -13 | nt
N#C/C(=C\c1ccco1)C(=O)Nc1cccc2ncccc12 | 1 | -6 | 27 | 1 | -5 | nt
CNS(=O)(=O)c1cc(C(=O)OCC(=O)NC2CCCc3ccccc32)ccc1Cl (stereo not drawn) | 2 | -8 | 3 | 0 | -25 | nt
COc1cc(/C=N/NC(=S)Nc2cccc(C(=O)O)c2)cc(OC)c1OC | 1 | -5 | 1 | 0 | -5 | nt
OCCC1CN(Cc2cccc3nonc23)CCN1C1CCCCC1 (stereo not drawn) | 1 | 2 | -1 | 0 | 5 | nt
CC(C(=O)Nc1ccccc1-c1ccccc1)N(C)Cc1nc2ccccc2c(=O)[nH]1 (stereo not drawn) | 1 | 12 | 2 | 1 | 2 | nt
OCCC1CN(Cc2cnc(-c3ccc(Cl)cc3)nc2)CCN1C1CCCCC1 (stereo not drawn) | 0 | 87* | 1 | 0 | -5 | 12
CCC(CC)C1C(C#N)=C(N)Oc2n[nH]c(-c3ccccc3)c21 (stereo not drawn) | 3 | 32 | nt | nt | 4 | nt
Cc1cc(NC(=O)COC(=O)[C@H](Cc2c[nH]c3ccccc23)NC(=O)c2ccc(F)cc2)no1 | 1 | -4 | 0 | 0 | 7 | nt
COc1ccc(/C=N/NC(=O)c2cccc([N+](=O)[O-])c2)cc1OS(=O)(=O)c1ccc(C)cc1 | 0 | 87* | -1 | -1 | 8 | -23
O=C(CSc1nc2ccccc2c(=O)n1-c1ccc(F)cc1F)c1c[nH]c2ccccc12 | 3 | 32 | -5 | -1 | -8 | nt
Clc1ccc2nnnc(-c3ccccc3)c2c1 | 0 | 86* | 8 | 1 | -12 | 4
CNC(=S)/N=C/NOCc1ccc(Cl)cc1Cl | 1 | 58* | 5 | 1 | 62* | 15
Cc1cnc(NC(=O)C2(c3ccccc3)CC2)s1 | -1 | 4 | 0 | 0 | 1 | nt
COc1cc(/C=C/C(=O)OCC(=O)c2c[nH]c3ccccc23)ccc1OC(F)F | 3 | -4 | 42 | 0 | 2 | nt
Cc1cc(C)n(-c2ccc(C(=O)Nc3cc(S(=O)(=O)N(C)C)ccc3Cl)cc2)n1 | 4 | 1 | 0 | 0 | -26 | nt
CC1=NCC(C)c2c1[nH]c1ccccc21 (stereo not drawn) | 1 | 84* | 8 | 1 | 0 | -10
